Several values for one entry are separate records, joined by “and”; a condition that tells them apart may be missing. Identical values can stand only once.
System: HEK-293T
Assay: Multiplex assay against HEK293T;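 for Population Tubulin-Different-Phenotype (%): share of the cells with healthy nuclei that show this phenotype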
Type: toxicity, cell-based
Conditions: human
Outline: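 Per cents of healthy-nucleus cells form the tubulin, mitochondrial-mass and membrane-permeability phenotype values. Live cells were stained at seeding with Hoechst33342, BioTracker Green Microtubule Cytoskeleton Dye, MitoTracker Red and Annexin V Alexa Fluor 680. After compound addition they were imaged on a CQ1 microscope at 37°C and 5% CO2, and CellPathfinder machine-learning gating split them into Hoechst high-intensity objects or normal cells, normal cells into healthy, pyknosed or fragmented nuclei, and pyknosed cells into mitotic or apoptotic.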

[1] = 12 h, 1 µM, compound concentration 1 uM, replicate 1
[2] = 12 h, 1 µM, compound concentration 1 uM, replicate 2
[3] = 12 h, 10 µM, compound concentration 10 uM, replicate 1
[4] = 12 h, 10 µM, compound concentration 10 uM, replicate 2
[5] = 24 h, 1 µM, compound concentration 1 uM, replicate 1
[6] = 24 h, 1 µM, compound concentration 1 uM, replicate 2
[7] = 24 h, 10 µM, compound concentration 10 uM, replicate 1
[8] = 24 h, 10 µM, compound concentration 10 uM, replicate 2
[9] = 48 h, 10 µM, compound concentration 10 uM, replicate 1
[10] = 48 h, 10 µM, compound concentration 10 uM, replicate 2

c1ccc(-c2oc3ncnc(NC[C@@H]4CCCO4)c3c2-c2ccccc2)cc1
Population Apoptotic (%) [1]: 20%
Population Fragmented Nuclei (%) [1]: 13% and 15%
Population Healthy Nuclei (%) [1]: 57% and 66%
Population Hoechst High Intensity Objects (%) [1]: 11% and 13%
Population Mitotic Cells (%) [1]: 79%
Population Normal (%) [1]: 88% and 86%
Population Pyknosed Nuclei (%) [1]: 28% and 17%
Total Cell Count [1]: 692 and 563
Population Healthy Nuclei (%) [2]: 74% and 83%
Population Hoechst High Intensity Objects (%) [2]: 2% and 1%
Population Mitotic Cells (%) [2]: 86% and 97%
Population Normal (%) [2]: 97% and 98%
Total Cell Count [2]: 938 and 1825
Population Apoptotic (%) [3]: 72%
Population Fragmented Nuclei (%) [3]: 14%
Population Healthy Nuclei (%) [3]: 25%
Population Hoechst High Intensity Objects (%) [3]: 17%
Population Membrane Permeable-Phenotype (%) [3]: 3%
Population Mitochondria Different-Phenotype (%) [3]: 98%
Population Mitotic Cells (%) [3]: 27%
Population Normal (%) [3]: 82%
Population Pyknosed Nuclei (%) [3]: 59%
Population Tubulin-Different-Phenotype (%) [3]: 98%
Total Cell Count [3]: 263
Population Apoptotic (%) [4]: 43%
Population Fragmented Nuclei (%) [4]: 4%
Population Healthy Nuclei (%) [4]: 31%
Population Hoechst High Intensity Objects (%) [4]: 7%
Population Membrane Permeable-Phenotype (%) [4]: 17%
Population Mitochondria Different-Phenotype (%) [4]: 71%
Population Mitotic Cells (%) [4]: 56%
Population Normal (%) [4]: 92%
Population Pyknosed Nuclei (%) [4]: 63%
Population Tubulin-Different-Phenotype (%) [4]: 90%
Total Cell Count [4]: 218
Population Apoptotic (%) [5]: 28% and 21%
Population Fragmented Nuclei (%) [5]: 11% and 14%
Population Healthy Nuclei (%) [5]: 65% and 77%
Population Hoechst High Intensity Objects (%) [5]: 10% and 5%
Population Mitotic Cells (%) [5]: 71% and 78%
Population Normal (%) [5]: 89% and 94%
Total Cell Count [5]: 699 and 659
Population Apoptotic (%) [6]: 8% and 3%
Population Healthy Nuclei (%) [6]: 74%
Population Hoechst High Intensity Objects (%) [6]: 2% and 3%
Population Mitotic Cells (%) [6]: 91% and 96%
Population Normal (%) [6]: 97% and 96%
Total Cell Count [6]: 1013 and 3002
Population Apoptotic (%) [7]: 69%
Population Fragmented Nuclei (%) [7]: 20%
Population Healthy Nuclei (%) [7]: 19%
Population Hoechst High Intensity Objects (%) [7]: 23%
Population Membrane Permeable-Phenotype (%) [7]: 0%
Population Mitochondria Different-Phenotype (%) [7]: 94%
Population Mitotic Cells (%) [7]: 30%
Population Normal (%) [7]: 76%
Population Pyknosed Nuclei (%) [7]: 60%
Population Tubulin-Different-Phenotype (%) [7]: 94%
Total Cell Count [7]: 260
Population Apoptotic (%) [8]: 43%
Population Fragmented Nuclei (%) [8]: 2%
Population Healthy Nuclei (%) [8]: 31%
Population Hoechst High Intensity Objects (%) [8]: 4%
Population Membrane Permeable-Phenotype (%) [8]: 16%
Population Mitochondria Different-Phenotype (%) [8]: 75%
Population Mitotic Cells (%) [8]: 56%
Population Normal (%) [8]: 95%
Population Pyknosed Nuclei (%) [8]: 66%
Population Tubulin-Different-Phenotype (%) [8]: 90%
Total Cell Count [8]: 222
Population Apoptotic (%) [9]: 70%
Population Fragmented Nuclei (%) [9]: 26%
Population Healthy Nuclei (%) [9]: 16%
Population Hoechst High Intensity Objects (%) [9]: 23%
Population Membrane Permeable-Phenotype (%) [9]: 3%
Population Mitochondria Different-Phenotype (%) [9]: 96%
Population Mitotic Cells (%) [9]: 29%
Population Normal (%) [9]: 76%
Population Pyknosed Nuclei (%) [9]: 57%
Population Tubulin-Different-Phenotype (%) [9]: 93%
Total Cell Count [9]: 268
Population Apoptotic (%) [10]: 48%
Population Fragmented Nuclei (%) [10]: 4%
Population Healthy Nuclei (%) [10]: 64%
Population Hoechst High Intensity Objects (%) [10]: 5%
Population Membrane Permeable-Phenotype (%) [10]: 19%
Population Mitochondria Different-Phenotype (%) [10]: 66%
Population Mitotic Cells (%) [10]: 51%
Population Normal (%) [10]: 94%
Population Pyknosed Nuclei (%) [10]: 31%
Population Tubulin-Different-Phenotype (%) [10]: 90%
Total Cell Count [10]: 272

Cl.Cn1c2c(c3ccc(Cl)c(Cl)c31)C(C#N)C1(CCNCC1)NC2=O (centres undefined)
Population Apoptotic (%) [1]: 17%
Population Fragmented Nuclei (%) [1]: 13%
Population Healthy Nuclei (%) [1]: 66%
Population Hoechst High Intensity Objects (%) [1]: 10%
Population Membrane Permeable-Phenotype (%) [1]: 8%
Population Mitochondria Different-Phenotype (%) [1]: 6%
Population Mitotic Cells (%) [1]: 82%
Population Normal (%) [1]: 89%
Population Pyknosed Nuclei (%) [1]: 19%
Population Tubulin-Different-Phenotype (%) [1]: 10%
Total Cell Count [1]: 650
Population Apoptotic (%) [2]: 2%
Population Fragmented Nuclei (%) [2]: 6%
Population Healthy Nuclei (%) [2]: 87%
Population Hoechst High Intensity Objects (%) [2]: 3%
Population Membrane Permeable-Phenotype (%) [2]: 3%
Population Mitochondria Different-Phenotype (%) [2]: 7%
Population Mitotic Cells (%) [2]: 97%
Population Normal (%) [2]: 96%
Population Pyknosed Nuclei (%) [2]: 5%
Total Cell Count [2]: 1592
Population Apoptotic (%) [3]: 24%
Population Fragmented Nuclei (%) [3]: 16%
Population Healthy Nuclei (%) [3]: 30%
Population Hoechst High Intensity Objects (%) [3]: 20%
Population Membrane Permeable-Phenotype (%) [3]: 23%
Population Mitochondria Different-Phenotype (%) [3]: 14%
Population Mitotic Cells (%) [3]: 75%
Population Normal (%) [3]: 79%
Population Pyknosed Nuclei (%) [3]: 52%
Population Tubulin-Different-Phenotype (%) [3]: 76%
Total Cell Count [3]: 698
Population Apoptotic (%) [4]: 17%
Population Fragmented Nuclei (%) [4]: 3%
Population Healthy Nuclei (%) [4]: 74%
Population Hoechst High Intensity Objects (%) [4]: 4%
Population Membrane Permeable-Phenotype (%) [4]: 24%
Population Mitochondria Different-Phenotype (%) [4]: 25%
Population Mitotic Cells (%) [4]: 82%
Population Normal (%) [4]: 95%
Population Pyknosed Nuclei (%) [4]: 22%
Population Tubulin-Different-Phenotype (%) [4]: 95%
Total Cell Count [4]: 983
Population Apoptotic (%) [5]: 16%
Population Fragmented Nuclei (%) [5]: 11%
Population Healthy Nuclei (%) [5]: 77%
Population Hoechst High Intensity Objects (%) [5]: 7%
Population Membrane Permeable-Phenotype (%) [5]: 17%
Population Mitochondria Different-Phenotype (%) [5]: 5%
Population Mitotic Cells (%) [5]: 83%
Population Normal (%) [5]: 92%
Population Pyknosed Nuclei (%) [5]: 10%
Population Tubulin-Different-Phenotype (%) [5]: 17%
Total Cell Count [5]: 747
Population Apoptotic (%) [6]: 5%
Population Fragmented Nuclei (%) [6]: 24%
Population Healthy Nuclei (%) [6]: 72%
Population Hoechst High Intensity Objects (%) [6]: 3%
Population Membrane Permeable-Phenotype (%) [6]: 7%
Population Mitochondria Different-Phenotype (%) [6]: 1%
Population Mitotic Cells (%) [6]: 94%
Population Normal (%) [6]: 96%
Population Pyknosed Nuclei (%) [6]: 2%
Population Tubulin-Different-Phenotype (%) [6]: 11%
Total Cell Count [6]: 2758
Population Apoptotic (%) [7]: 25%
Population Fragmented Nuclei (%) [7]: 19%
Population Healthy Nuclei (%) [7]: 32%
Population Hoechst High Intensity Objects (%) [7]: 19%
Population Membrane Permeable-Phenotype (%) [7]: 16%
Population Mitochondria Different-Phenotype (%) [7]: 22%
Population Mitotic Cells (%) [7]: 74%
Population Normal (%) [7]: 80%
Population Pyknosed Nuclei (%) [7]: 47%
Population Tubulin-Different-Phenotype (%) [7]: 86%
Total Cell Count [7]: 669
Population Apoptotic (%) [8]: 12%
Population Fragmented Nuclei (%) [8]: 5%
Population Healthy Nuclei (%) [8]: 81%
Population Hoechst High Intensity Objects (%) [8]: 9%
Population Membrane Permeable-Phenotype (%) [8]: 13%
Population Mitochondria Different-Phenotype (%) [8]: 25%
Population Mitotic Cells (%) [8]: 87%
Population Normal (%) [8]: 91%
Population Pyknosed Nuclei (%) [8]: 13%
Population Tubulin-Different-Phenotype (%) [8]: 94%
Total Cell Count [8]: 1033
